Consider 7 compounds from ChEMBL document CHEMBL1124188, “Soft drugs. 7. Soft beta-blockers for systemic and ophthalmic use” (J Med Chem, 1988).

The nature of data set [1]: (§1) Half life period determined in human blood. It counts as ADME, organism-based. A digest of the protocol: (§2)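 Compounds were placed in human blood, and samples were withdrawn over time. Each sample was mixed at once with ice-cold acetonitrile and centrifuged. The supernatant was analysed by reverse-phase C18 HPLC with variable-wavelength UV detection. Disappearance was treated as pseudo-first-order. Values are the mean of at least four runs ± SE of the mean.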

For data set [2], the species on record is Homo sapiens. Nature of the data set: In vitro hydrolytic rate constant determined in human blood. It counts as ADME. A digest of the protocol: as §2
The species entered for data set [3] is Homo sapiens. Described as §1. It counts as ADME, organism-based. The settings on record: in vitro. A digest of the protocol:
as §2

For `CC(C)NCC(O)COc1ccc(CC(=O)OCC(=O)OC2CCCCC2)cc1` (centres undefined), in data set [1] (human blood), the half-life turned out to be 4.5 min. In addition, in the data set listed under Homo sapiens [2], the K stood at 0.154 min⁻¹.
With `CC(C)NCC(O)COc1ccc(CC(=O)OCC23CC4CC(CC(C4)C2)C3)cc1` (centres undefined), in data set [1] (human blood), the half-life stood at 46.2 min. In the data set listed under Homo sapiens [2], this compound had a K of 0.015 min⁻¹.
In turn, `CC(C)NCC(O)COc1ccc(CC(=O)OC2CC3CCC2(C)C3(C)C)cc1` (centres undefined) gave a half-life in data set [1] (human blood) of 770 min. In addition, the K in the data set listed under Homo sapiens [2] turned out to be 0.0009 min⁻¹.
As for `CC(C)NCC(O)COc1ccc(CC(=O)OC2CC3CCC2C3)cc1` (stereo in doubt; 3e), the T1/2 in the data set filed under Homo sapiens [3] was determined as 19.8 min. Besides, the K in the data set listed under Homo sapiens [2] was 35000 min⁻¹.
Compound `CC(C)NCC(O)COc1ccc(CC(=O)OC2CC3CCC2C3)cc1` (stereo in doubt; 3f) had a half-life in data set [1] (human blood) of 34.6 min. Besides, in the data set filed under Homo sapiens [2], the K stood at 0.02 min⁻¹.
As for `CC(C)NCC(O)COc1ccc(CC(=O)OCCC23CC4CC(CC(C4)C2)C3)cc1` (centres undefined) [ADAPROLOL], the half-life in data set [1] was 6.9 min. In the data set listed under Homo sapiens [2], this compound showed a K of 0.1 min⁻¹.
As to `COC(=O)CCc1ccc(OCC(O)CNC(C)C)cc1` (centres undefined) [ESMOLOL], in the data set filed under Homo sapiens [3], the T1/2 was 210 min. Also, the K in the data set listed under Homo sapiens [2] is 0.0033 min⁻¹.
